Measured values published in ChEMBL document CHEMBL1135780, “6-Chloro-3-alkylamino-4H-thieno[3,2-e]-1,2,4-thiadiazine 1,1-dioxide derivatives potently and selectively activate ATP sensitive potassium channels of pancreatic beta-cells” (J Med Chem, 2002).

Assays:
[1] = species: Rattus norvegicus; test: Ability to relax phenylephrine-contracted rat aorta rings; assay type: functional
[2] = test system: Beta-TC6; test: Ability to inhibit the release of insulin from the mouse beta-TC6 cell line; assay type: functional, cell-based
How it was run: (§1)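 βTC6 cells, 5 × 10⁴/well, grown 3 days in DMEM + 10% FCS, 11 mM glucose, 20 mM Hepes. Washed twice in NN buffer with 0.1% BSA, preincubated 60 min, then 3 h with 22 mM glucose, 0.1 mM IBMX and serial compound dilutions. Insulin in supernatant measured by in-house ELISA (guinea pig anti-insulin, rat insulin standard). Reference compound as positive control.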

[3] = species: Rattus norvegicus; test: Effective concentration require for relaxation of rat aorta rings; assay type: functional
[4] = test system: Beta-TC6; test: Maximum inhibition of glucose stimulated insulin release from mouse beta-TC6 cells at 10 uM in vitro.; assay type: functional
[5] = Changes in potassium fluxes assessed in the glucose responsive insulin-producing murine cell line beta-TC3; assay type: functional, cell-based, Mus musculus
How it was run: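 βTC3 membrane potential read as DiBAC4(3) fluorescence at 0.01, 0.1, 1, 10 and 100 µM, four wells each. Signal normalized to each well's initial value and expressed as fractional fluorescence change over 45 min incubation. EC50 from four-parameter nonlinear fit; mean ± SEM of at least three independent experiments.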

[6] = species: Rattus norvegicus; test: Maximum change in MAP in rat; assay type: functional
How it was run: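 Anaesthetized male Sprague–Dawley rats given 3 mg/kg iv bolus (0.3 mg/kg for one compound) in 0.15% NaOH/saline via jugular cannula. Maximal percent change in mean arterial pressure over 5 min after dosing; mean ± SEM, 2–4 animals.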

[7] = species: Rattus norvegicus; test: Maximum reduction in plasma insulin in rat; assay type: functional
How it was run: (§2)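 Postprandial male Sprague–Dawley rats, 280–320 g, under Hypnorm/Dormicum at 37 °C. 3 mg/kg iv bolus over 20 s via jugular cannula (0.3 mg/kg for one compound), dissolved in 0.15% NaOH and saline. Blood taken every 5–10 min from 15 min pre- to 30 min postinjection. Plasma insulin by ELISA, as % reduction from pre-dose level. 2–4 animals.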

[8] = molecular target: T1, Sulfonylurea receptor 1, Kir6.2 (Homo sapiens, UniProt Q09428+Q14654); test: Inhibition of [3H]glibenclamide binding to HEK293 cells co-expressing human Sulfonylurea receptor SUR1 and Inward rectifier K+ channel Kir6.2 without ATP; assay type: cell-based
T1 sequence (Q14654 whole entry): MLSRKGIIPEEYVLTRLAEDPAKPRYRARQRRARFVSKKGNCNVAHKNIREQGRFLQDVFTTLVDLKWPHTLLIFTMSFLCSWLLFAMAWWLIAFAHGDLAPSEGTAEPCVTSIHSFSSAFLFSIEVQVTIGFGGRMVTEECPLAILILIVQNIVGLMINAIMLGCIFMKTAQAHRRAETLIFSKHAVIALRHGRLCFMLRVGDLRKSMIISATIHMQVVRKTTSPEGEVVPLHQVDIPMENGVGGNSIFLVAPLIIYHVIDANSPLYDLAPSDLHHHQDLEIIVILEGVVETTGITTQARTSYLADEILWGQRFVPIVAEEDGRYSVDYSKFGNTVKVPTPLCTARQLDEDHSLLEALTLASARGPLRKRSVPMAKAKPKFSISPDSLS
T1 sequence (Q09428 whole entry): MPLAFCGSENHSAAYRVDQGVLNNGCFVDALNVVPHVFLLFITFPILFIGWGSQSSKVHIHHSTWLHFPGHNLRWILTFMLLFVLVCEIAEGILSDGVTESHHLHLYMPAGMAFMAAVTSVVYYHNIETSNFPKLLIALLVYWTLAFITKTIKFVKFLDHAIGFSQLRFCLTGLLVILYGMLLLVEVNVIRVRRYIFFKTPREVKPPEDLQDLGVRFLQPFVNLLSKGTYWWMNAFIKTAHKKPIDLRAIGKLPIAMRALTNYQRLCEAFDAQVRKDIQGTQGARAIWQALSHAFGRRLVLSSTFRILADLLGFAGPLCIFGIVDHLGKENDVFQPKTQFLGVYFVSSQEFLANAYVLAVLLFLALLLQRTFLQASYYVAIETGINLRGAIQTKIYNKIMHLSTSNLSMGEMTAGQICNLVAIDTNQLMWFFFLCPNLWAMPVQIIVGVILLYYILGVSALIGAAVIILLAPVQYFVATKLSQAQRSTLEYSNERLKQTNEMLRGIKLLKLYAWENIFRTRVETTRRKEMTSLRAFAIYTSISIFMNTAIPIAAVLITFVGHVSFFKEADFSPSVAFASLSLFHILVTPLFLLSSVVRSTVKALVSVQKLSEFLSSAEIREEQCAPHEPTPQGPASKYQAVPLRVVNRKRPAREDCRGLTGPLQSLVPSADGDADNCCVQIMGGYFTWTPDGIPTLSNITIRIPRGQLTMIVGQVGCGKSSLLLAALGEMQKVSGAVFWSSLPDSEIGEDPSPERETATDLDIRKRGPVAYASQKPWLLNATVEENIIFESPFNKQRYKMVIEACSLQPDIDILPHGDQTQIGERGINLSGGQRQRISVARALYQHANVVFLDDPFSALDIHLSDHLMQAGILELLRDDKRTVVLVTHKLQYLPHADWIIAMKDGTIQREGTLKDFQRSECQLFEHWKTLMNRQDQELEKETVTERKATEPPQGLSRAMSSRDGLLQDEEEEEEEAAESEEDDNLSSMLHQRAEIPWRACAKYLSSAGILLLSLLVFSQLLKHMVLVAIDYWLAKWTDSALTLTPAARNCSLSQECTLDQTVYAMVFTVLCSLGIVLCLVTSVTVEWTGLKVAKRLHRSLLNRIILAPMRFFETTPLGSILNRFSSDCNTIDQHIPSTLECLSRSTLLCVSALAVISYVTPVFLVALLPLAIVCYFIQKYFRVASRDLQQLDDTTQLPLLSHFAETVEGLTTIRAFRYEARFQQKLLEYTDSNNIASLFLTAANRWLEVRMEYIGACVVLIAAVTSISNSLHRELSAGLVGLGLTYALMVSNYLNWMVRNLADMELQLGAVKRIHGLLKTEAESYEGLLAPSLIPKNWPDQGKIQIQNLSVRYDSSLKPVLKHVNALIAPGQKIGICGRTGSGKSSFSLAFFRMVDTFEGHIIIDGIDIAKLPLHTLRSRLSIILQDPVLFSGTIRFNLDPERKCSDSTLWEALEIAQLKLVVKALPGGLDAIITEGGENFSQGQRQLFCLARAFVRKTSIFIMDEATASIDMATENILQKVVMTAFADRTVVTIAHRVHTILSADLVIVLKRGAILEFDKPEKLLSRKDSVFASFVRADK
How it was run: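 Membranes from HEK293 cells stably expressing human SUR1/Kir6.2 (100 µg/mL protein) incubated 1 h at 37 °C with 1 nM [3H]glibenclamide in 30 mM HEPES pH 7.4, here without MgCl2 and ATP. Nonspecific binding with 10 µM glipizide. Rapid filtration, scintillation counting; IC50 by one- or two-site sigmoid nonlinear regression.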

[9] = test system: βTC6 cells (Mus musculus); test: Inhibition of glucose-stimulated insulin release from βTC6 cells
[10] = Acid dissociation constant was determined; assay type: ADME
How it was run: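 Potentiometric titration from pH 2 to 10.5 in 80% MeOH cosolvent. Three titrations on the same sample, with 0.15 M KCl added before the second. psKa values extrapolated to 0% cosolvent by Yasuda–Shedlovsky.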

[11] = Half life after oral administration to Sprague-Dawley rats; assay type: ADME, organism-based; conditions: rat, in vivo
How it was run: (§3)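 Cassette dosing, two compounds per cassette, in Sprague–Dawley rats of about 180 g, n = 2. iv doses 0.5 or 0.89 mg/kg; oral doses 1.89 or 2.0 mg/kg. Vehicle 0.1 M potassium phosphate pH 8.0, or PEG 300 based. Heart-puncture sampling, one rat per point. Plasma levels by LC/MS/MS; noncompartmental analysis.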

[12] = test system: Beta-TC6; test: Percentage insulin release in vitro in beta-TC6 cells; assay type: functional; conditions: Mus musculus; how it was run: as §1
[13] = molecular target: T1, Sulfonylurea receptor 1, Kir6.2; test: Inhibition of [3H]glibenclamide binding to HEK293 cells co-expressing human Sulfonylurea receptor SUR1 and Inward rectifier K+ channel Kir6.2 at high affinity state with 2 mM MgATP; assay type: cell-based
[14] = molecular target: T1, Sulfonylurea receptor 1, Kir6.2; test: Inhibition of [3H]glibenclamide binding to HEK293 cells co-expressing human Sulfonylurea receptor SUR1 and Inward rectifier K+ channel Kir6.2 at low affinity state with 2 mM MgATP; assay type: cell-based
[15] = species: Rattus norvegicus; test: Reduction in plasma insulin in 30 min post-injection in rat; assay type: functional; parameters: concentration or dose not given beside the values; how it was run: as §2
[16] = species: Rattus norvegicus; test: Inhibition of glucose-stimulated insulin release from Wistar rat islets; assay type: functional
How it was run: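 Isolated rat islets held overnight in RPMI, 10% FCS, 11 mM glucose, then 10 islets/well overnight in DMEM, 10% FCS, 3 mM glucose. Run like the βTC6 assay (60 min NN buffer preincubation, 3 h with 22 mM glucose and serial dilutions) without IBMX. Insulin by in-house ELISA.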

[17] = Oral bioavailability in rat (Sprague-Dawley); assay type: ADME, organism-based; conditions: Sprague-Dawley, in vivo; how it was run: as §3

SMILES | EC50 [1] [µM] | IC50 [2] [µM] | EC50 [3] [µM] | Emax at 10 µM [4] [%] | EC50 [5] [µM] | Change [6] [%] | Reduction [7] [%] | IC50 [8] [µM] | Emax [9] [%] | pKa [10] | half-life [11] [h] | Emax [12] [%] | IC50 [13] [µM] | IC50 [14] [µM] | Reduction [15] [%] | IC50 [16] [µM] | bioavailability [17] [%]
CNC1=NS(=O)(=O)c2sc(Cl)cc2N1 | 17.3 | 21.2 | 17.3 | 35 | > 100 |  |  |  |  |  |  |  |  |  |  |  | 
CC[C@@H](C)NC1=NS(=O)(=O)c2sc(Cl)cc2N1 | 70 | 0.24 |  |  | 0.3 | -17 | 97 | 487 | 82 | 8.54 | 2.72 | 82 | 0.64 | 224 | 94 | 0.06 | 90
